ChEMBL document CHEMBL3244103, “Modifications of primiaquine as antimalarials. 2. 5-Phenylthio and 5-anilino derivatives of primaquine” (J Med Chem, 1978)
Calls of active or inactive are those of the source. The calls are words filed in the database; no cut-off is given here.

What was measured:
Plasmodium cynomolgi [1] = test: Antimalarial activity against Plasmodium cynomolgi infected in rhesus monkey at 1 mg/kg; assay type: functional, organism-based; design: dose 1 mg/kg
Procedure, shortened: (§1)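 Radical curative test in rhesus monkeys infected with P. cynomolgi, with compounds given at 0.5, 1 or 10 mg/kg. The read-out is either cures per number of animals treated or the day of relapse for animals not cured.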

Plasmodium cynomolgi [2] = test: Antimalarial activity against Plasmodium cynomolgi infected in rhesus monkey at 10 mg/kg; assay type: functional, organism-based; design: dose 10 mg/kg; procedure, shortened: as §1
Rhesus monkey = test: Toxicity in rhesus monkey at 160 mg/kg; assay type: organism-based, Macaca mulatta; design: dose 160 mg/kg; settings: in vivo
Mus musculus = species on record: Mus musculus; test: Toxicity in mouse; settings: in vivo
Plasmodium berghei = test: Antimalarial activity against Plasmodium berghei infected in mouse at 320 to 640 mg/kg
Plasmodium cynomolgi [3] = test: Antimalarial activity against Plasmodium cynomolgi infected in rhesus monkey at 0.5 mg/kg; assay type: functional, organism-based; design: dose 0.5 mg/kg; procedure, shortened: as §1

SMILES	Activity (Plasmodium cynomolgi [2])	further results
COc1cc(NC(C)CCCN)c2ncccc2c1Sc1cccc(C(F)(F)F)c1 (stereo unspecified)		Activity (Plasmodium cynomolgi [1]): Active
COc1cc(NC(C)CCCN)c2ncccc2c1Sc1ccc2ccccc2c1 (stereo unspecified)	Active	
COc1cc(NC(C)CCCN)c2ncccc2c1Sc1ccc(Cl)c(Cl)c1 (stereo unspecified)	Active	
COc1cc(NC(C)CCCN)c2ncccc2c1.O=P(O)(O)O.O=P(O)(O)O (stereo unspecified) [PRIMAQUINE PHOSPHATE]		Activity (Rhesus monkey): Toxic
COc1ccc(Sc2c(OC)cc(NC(C)CCCN)c3ncccc23)cc1.O=C(O)CC(O)(CC(=O)O)C(=O)O (stereo unspecified)		Activity (Mus musculus): Non-toxic; Activity (Plasmodium berghei): Active
COc1cc(NC(C)CCCN)c2ncccc2c1Sc1ccccc1Cl (stereo unspecified)	Active	
COc1cc(NC(C)CCCN)c2ncccc2c1Sc1cc(Cl)ccc1Cl (stereo unspecified)	Active	
COc1cc(NC(C)CCCN)c2ncccc2c1Sc1cccc(Cl)c1 (stereo unspecified)	Active	
COc1cc(NC(C)CCCN)c2ncccc2c1Sc1ccc(Cl)cc1 (stereo unspecified)	Active	Activity (Plasmodium cynomolgi [3]): inactive
